Experimental findings from the array DNA melting data of Ke et al. (doi:10.1101/2024.01.08.574731) are described below.

Data set [1] can be described thus: folding enthalpy; higher = less favourable; fluorescence melt of hairpins on a sequencing array, two-state fit. Particulars: sodium 0.088 M. A digest of the protocol:
(§1)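 Cy3 fluorescence of library hairpins on a sequenced MiSeq flow cell, with annealed Cy3 and quencher oligos, was imaged in 50 mM Na-HEPES pH 8.0, 25 mM NaCl in 2.5 °C steps up to 60 °C. Signals were normalised to pre-quench Cy3 and to control variants. Melting temperature and folding enthalpy came from bootstrapped two-state fits, inverse-variance combined over four replicates. Fitted temperatures were raised by 9.35 °C to match UV melts.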

A short description of data set [2]: melting temperature; fluorescence melt of hairpins on a sequencing array, two-state fit, raised by 9.35 °C to match UV melts. The settings on record: sodium 0.088 M. In short, it runs like this:
as §1

Turning to GCAAGGCGAAAGCTCTGC (((..((....))..))), the folding enthalpy in data set [1] was -21.5 kcal/mol. Besides, the Tm in data set [2] came out at 43.7 °C.

As to GCAAGGCGAAAGCTGTGC (((..((....))..))), the folding enthalpy in data set [1] is -18.1 kcal/mol. For the same sequence, the Tm in data set [2] is 52.8 °C.

In the case of GCAAGGCGAAAGCTTGGC ((.(.((....)).).)), in data set [1], the folding enthalpy was -17.9 kcal/mol. In addition, the Tm in data set [2] amounted to 44 °C.

Take GCAAGGGGAAACCCTCAC (..((((....))))..): in data set [1], the folding enthalpy is -9.15 kcal/mol. Also, in data set [2], the Tm is 25.2 °C.

Turning to GCAAGGGGAAACCTTTGC ((((.((....)).)))), the folding enthalpy in data set [1] is -30.8 kcal/mol. Also, the Tm in data set [2] worked out at 47.6 °C.

With GCAAGGGGAAACTCTTGC (((((.(....).))))), the folding enthalpy in data set [1] was -45.3 kcal/mol. For the same sequence, the Tm in data set [2] turned out to be 50.1 °C.

As to GCAAGTCGAAAGACATGC (((.(((....))).))), in data set [1], the folding enthalpy is -29.1 kcal/mol. The Tm in data set [2] stood at 52.7 °C.

Regarding GCAAGTGGAAACACTCGC ((.((((....)))).)), in data set [1], the folding enthalpy was -25.4 kcal/mol. Further, in data set [2], the Tm was determined as 44.3 °C.

Turning to GCAAGTGGAAACACTTAC (.(((((....))))).), the folding enthalpy in data set [1] is -18.7 kcal/mol. Moreover, in data set [2], the Tm came to 34.6 °C.

On to GCAATACGAAAGTAATGC (((.(((....))).))), for which the folding enthalpy in data set [1] was -37.4 kcal/mol. Moreover, the Tm in data set [2] was found to be 47.4 °C.

On to GCAATACGAAAGTACTGC (((.(((....))).))), for which the folding enthalpy in data set [1] is -31.3 kcal/mol. The Tm in data set [2] is 43.9 °C.

With GCAATAGGAAACTATCGC ((.((((....)))).)), in data set [1], the folding enthalpy is -18.6 kcal/mol. For the same sequence, the Tm in data set [2] is 33.9 °C.

On to GCAATAGGAAACTATTGC (((((((....))))))), for which the folding enthalpy in data set [1] was -45.8 kcal/mol. In data set [2], the Tm is 56 °C.

With GCAATAGGAAACTGTTGC ((((.((....)).)))), the folding enthalpy in data set [1] was -33 kcal/mol. The Tm in data set [2] is 47.4 °C.

As to GCAATATCGAAAGATTGC (((..(((....)))))), the folding enthalpy in data set [1] was -25.5 kcal/mol. Further, the Tm in data set [2] was 39.5 °C.

On to GCAATCCCGAAAGGGTGC (((..(((....)))))), for which the folding enthalpy in data set [1] was -19.1 kcal/mol. The Tm in data set [2] was 46.6 °C.

GCAATCGAAAGATATTGC ((((((....)))..))): the folding enthalpy in data set [1] is -18.7 kcal/mol. In data set [2], the Tm was 35.5 °C.

Consider GCAATCGAAAGATGATGC ((((((....)))..))), for which the folding enthalpy in data set [1] was -18.6 kcal/mol. In addition, the Tm in data set [2] amounted to 32.5 °C.

Regarding GCAATCGAAAGATGTGC ((((((....))).))), the folding enthalpy in data set [1] is -25.5 kcal/mol. The Tm in data set [2] is 39.5 °C.

On to GCAATCGAAAGATGTTGC ((((((....)))..))), for which the folding enthalpy in data set [1] is -15.9 kcal/mol. Also, the Tm in data set [2] stood at 34.6 °C.

Turning to GCAATCGAAAGATTATGC ((((((....)))..))), in data set [1], the folding enthalpy was -17.5 kcal/mol. For the same sequence, the Tm in data set [2] is 32.8 °C.

For GCAATGACGAAAGTCTGC (((..(((....)))))), in data set [1], the folding enthalpy was -19.4 kcal/mol. The Tm in data set [2] was determined as 42 °C.

As to GCAATGCGAAAGCAAAGC ((..(((....)))..)), the folding enthalpy in data set [1] is -14.6 kcal/mol. Moreover, the Tm in data set [2] came to 38 °C.

Regarding GCAATGCGAAAGCATCGC ((.((((....)))).)), in data set [1], the folding enthalpy is -21.4 kcal/mol. Further, in data set [2], the Tm is 58.1 °C.

With GCAATGCGAAAGCATGGC ((.((((....)))).)), the folding enthalpy in data set [1] was -34 kcal/mol. The Tm in data set [2] worked out at 65.2 °C.

In the case of GCAATGCGAAAGCGGTGC (((..((....))..))), in data set [1], the folding enthalpy is -21.7 kcal/mol. Moreover, the Tm in data set [2] came to 56.6 °C.

As for GCAATGCGAAAGCGTCGC ((.(.((....)).).)), in data set [1], the folding enthalpy was -19.3 kcal/mol. In addition, the Tm in data set [2] was 45.4 °C.

GCAATGCGAAAGCTGTGC (((..((....))..))): the folding enthalpy in data set [1] is -20.6 kcal/mol. Moreover, the Tm in data set [2] turned out to be 48.4 °C.

GCAATGGGAAACCATCGC ((.((((....)))).)): the folding enthalpy in data set [1] is -28.8 kcal/mol. The Tm in data set [2] was 42.1 °C.

Consider GCAATTGGAAACAATTAC (.(((((....))))).), for which the folding enthalpy in data set [1] was -15.1 kcal/mol. In data set [2], the Tm was 30.6 °C.

On to GCAATTGGAAACAATTGC (((((((....))))))), for which the folding enthalpy in data set [1] was -43.9 kcal/mol. Besides, the Tm in data set [2] came out at 58.9 °C.

Regarding GCACAAACGAAAGTTTGC (((..(((....)))))), the folding enthalpy in data set [1] is -11.2 kcal/mol. Also, in data set [2], the Tm worked out at 39.7 °C.

With GCACAAGGAAACTTGTGC (((((((....))))))), in data set [1], the folding enthalpy was -33.7 kcal/mol. Also, in data set [2], the Tm was 67.4 °C.

Take GCACACGAAAGTGATGC ((((((....))).))): the folding enthalpy in data set [1] is -33.1 kcal/mol. For the same sequence, the Tm in data set [2] turned out to be 54.5 °C.

Turning to GCACACGAAAGTGCATGC ((((((....)))..))), the folding enthalpy in data set [1] was -14.4 kcal/mol. Besides, the Tm in data set [2] stood at 42.1 °C.

Regarding GCACACGAAAGTGCTTGC ((((((....)))..))), the folding enthalpy in data set [1] was -20.8 kcal/mol. Moreover, the Tm in data set [2] stood at 53.6 °C.

On to GCACACGAAAGTGGGTGC ((((((....)))..))), for which the folding enthalpy in data set [1] is -24.1 kcal/mol. Also, in data set [2], the Tm was 53.5 °C.
